# Results from different studies.
# Protocols differ between the studies behind these lines. pIC50: −log10 of the molar value.
Compound,organism,assay,system,setting,quantity,value
COc1ccc(C=NNC(=S)N[N+](=O)[O-])cc1OC,Leishmania major,"parasite growth, MTT",,"72 h, promastigote",pIC50,2.92
C[C@@H](O)[C@H]1C(=O)N2C(C(=O)O)=C(SCCN=CN)C[C@H]12,Enterococcus faecalis,microbial growth,VRE,drug-resistant strain,MIC,< 1 µg/mL
O=[N+]([O-])NC(=S)NN=Cc1ccc(Br)cc1,Leishmania major,parasite growth,J774.A1,"72 h, intracellular, amastigote",pIC50,3.37
C#Cc1cccc(O)c1C=NNC(=O)c1ccc(Br)cc1,Aspergillus fumigatus,microbial growth,,"48 h, pH 6.5",MIC80,> 32 µg/mL
O=C(O)c1cn(C2CC2)c2cc(N3CCNCC3)c(F)cc2c1=O,Enterococcus faecalis,microbial growth,VRE,drug-resistant strain,MIC,< 1 µg/mL
C#Cc1ccc(C=NNC(=O)c2ccc(Br)c(Br)c2)c(O)c1,Aspergillus fumigatus,microbial growth,,"48 h, pH 6.5",MIC80,> 16 µg/mL
C=C(CN(C(=O)c1c(C(F)F)nn(C)c1F)C1CC1)c1ccc(Cl)cc1Cl,Ustilaginoidea virens,microbial growth,,12 h,EC50,0.0232 µg/mL
C#Cc1ccc(C=NNC(=O)c2cc(Br)cc(Br)c2O)c(O)c1,Aspergillus fumigatus,microbial growth,,"48 h, pH 6.5",MIC80,> 16 µg/mL
COC(=O)C1=C(C)NC(C)=C(C(=O)OC(C)(C)CN(C)CCC(c2ccccc2)c2ccccc2)C1c1cccc([N+](=O)[O-])c1 (stereo not drawn),Aspergillus fumigatus,"microbial growth, broth dilution",,48 h,MIC,> 250 µM
